From PMC2736802 (Drug metabolism and disposition: the biological fate of …, 2008) come the findings set out here.

In series [1] the test system is P450 3A4. It is filed as biochemical, human. The following applies: for % Activity Remaining: 50 μM CPE or 12 μM TFCPE; for loss in O-debenzylation activity: after a 20-min incubation compared with 0 min. In short, it runs like this:
(§1)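 Purified P450 was reconstituted with reductase and held 20 min at room temperature, then diluted in 50 mM Hepes pH 7.5 with 2 mM GSH and 250 units catalase. Test compound was added (25–500 μM or 5–100 μM, in acetonitrile), then NADPH. Timed 9 pmol aliquots went into 50 μM BFC/1 mM NADPH in 200 mM phosphate pH 7.4 for 15 min at 37 °C. Fluorescence read at ex 409/em 530 nm; KI, kinact and t1/2 from double-reciprocal plots.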

Series [2] relates to P450 3A4. It is filed as biochemical, human. The following applies: substrate testosterone; reconstituted system.
Series [3] has as its target T1, P450 3A5 (Homo sapiens, UniProt P20815). It is filed as biochemical. The following applies: in the presence of NADPH. In short, it runs like this:
as §1

Another series relates to human liver microsomes. The experiment in a line: Inactivation of human liver microsomes. As to conditions: BFC assay; data not shown. It is filed as biochemical.
In series [4] the test system is dextromethorphan induced micrsomes. Nature of the series: Inactivation of dextromethorphan induced microsomes. It is filed as biochemical. The following applies: data not shown. In short, it runs like this:
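Human liver microsomes and dextromethorphan-induced microsomes (0.3 nmol) were incubated with test compound in the presence of catalase and GSH. Reactions were started with NADPH and sampled at 0, 5 and 12 min. Residual activity was measured by the BFC O-debenzylation fluorescence assay.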

Series [5] relates to P450 3A4. The experiment in a line: Heme analysis of inactivated P450 3A4. It is filed as biochemical, human. The following applies: for % P450 Remaining by reduced-CO spectrum: 50 μM CPE or 12 μM TFCPE; for Residual Heme by HPLC: area under heme peak at 405 nm, control set to 100 %; for loss in heme: measured by HPLC, compared with the -NADPH control. In a few lines: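 P450 3A4 was reconstituted and inactivated as in the activity assay (50 μM or 12 μM test compound, 20 min, ±NADPH). For reduced-CO spectra, 100 pmol went into 50 mM phosphate pH 7.4 with 40% glycerol and 0.6% Tergitol, was CO-bubbled and dithionite-reduced, and scanned at 400–500 nm. For heme, 100 pmol was run on C4 HPLC (30–90% acetonitrile, 0.1% TFA, 30 min) and the 405 nm peak area was set against control = 100%. Mean and S.D. of four experiments.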

The test system of series [6] is P450 3A4. The experiment in a line: Formation of 7-hydroxycoumarin by P450 3A4. It is filed as in vitro ADME, human. As to conditions: 30 min reaction. In a few lines:
(§2)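 P450 3A4 or 3A5 (expressed in E. coli, purified) was reconstituted with test compound. Reactions were started with 1 mM NADPH, run 30 min and stopped with 15% trichloroacetic acid. 7-Hydroxycoumarin was measured by C18 HPLC (isocratic 30% methanol, 0.2% acetic acid) with fluorescence detection (ex 350/em 453 nm). Quantified from peak areas against a 7-hydroxycoumarin standard curve.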

The target of series [7] is T1, P450 3A5. Nature of the series: Formation of 7-hydroxycoumarin by P450 3A5. It is filed as in vitro ADME. The following applies: 30 min reaction. In a few lines: as §2
For series [8], the system named is P450 3A4. Nature of the series: Trapping of reactive intermediates formed by P450 3A4 with GSH. It is filed as in vitro ADME, human. The following applies: incubation with P450 3A4 in the presence of GSH and NADPH. In a few lines: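 Reconstituted P450 3A4 (0.5 nmol, with reductase and lipid) was inactivated by the test compound plus NADPH in the presence of 10 mM GSH. Reactions were stopped with 10% trifluoroacetic acid (60 μl/ml sample). Separation used a C18 column in a 5% acetonitrile/0.1% acetic acid gradient. Detection was ESI MS: full scan m/z 150–1000 plus two dependent MS/MS scans at 35% collision energy, with fluorescence detection also used.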

Series [9] relates to P450 3A4. Nature of the series: LC-APCI-MS metabolite analysis with P450 3A4. It is filed as in vitro ADME, human. The following applies: incubation with P450 3A4 and NADPH. In a few lines:
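P450 3A4 reconstituted with reductase and lipid, then incubated with the test compound and NADPH at 37°C for 60 min. Control and inactivated samples (900 pmol each) were extracted with ethyl acetate and dried under nitrogen. Analysis was by LC-APCI-MS with UV at 319 nm, full scans m/z 100–2000, and data-dependent MS/MS on the four most intense ions.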

Series [10] concerns the target T1, P450 3A5. The experiment in a line: LC-APCI-MS metabolite analysis with P450 3A5. As to conditions: incubation with P450 3A5. It is filed as in vitro ADME. In short, it runs like this:
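Reconstituted P450 3A5 was incubated with test compound and NADPH. Samples (900 pmol) were extracted with ethyl acetate, dried and taken up in 50% acetonitrile. Separation used C18 reverse phase with a water/acetonitrile gradient in 0.1% acetic acid, monitored by UV at 319 nm. Detection was positive-mode APCI on a linear ion trap, with full scans at m/z 100–2000 and data-dependent MS/MS.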

The mark [11] stands for this setting: substrate BFC, reconstituted system.

“Also recorded” adds a separate entry of the source. Where two headings read alike, the source gives them in different places.

T1 sequence (P20815 whole entry): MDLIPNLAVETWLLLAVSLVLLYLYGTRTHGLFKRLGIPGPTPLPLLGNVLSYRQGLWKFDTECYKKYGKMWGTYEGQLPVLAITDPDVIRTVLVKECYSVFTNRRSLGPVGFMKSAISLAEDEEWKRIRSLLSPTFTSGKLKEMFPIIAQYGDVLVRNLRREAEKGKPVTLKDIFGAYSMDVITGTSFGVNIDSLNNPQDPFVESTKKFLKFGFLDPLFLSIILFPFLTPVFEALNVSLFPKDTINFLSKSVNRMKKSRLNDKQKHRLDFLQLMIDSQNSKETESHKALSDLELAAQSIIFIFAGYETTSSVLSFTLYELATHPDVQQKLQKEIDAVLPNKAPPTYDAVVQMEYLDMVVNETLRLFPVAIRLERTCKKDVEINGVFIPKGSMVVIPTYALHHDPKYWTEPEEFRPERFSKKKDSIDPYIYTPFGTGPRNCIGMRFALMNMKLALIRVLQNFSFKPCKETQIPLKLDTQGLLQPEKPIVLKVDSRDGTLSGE

On to `C#CCOc1ccc2ccc(=O)oc2c1` [CPE, 7-coumarin propargyl ether], for which the “% Activity Remaining” value was determined as 85 ± 4% in the series on P450 3A4 [1] (0 min, +NADPH); 86 ± 5% in the series on P450 3A4 [1] (0 min, -NADPH); 50 ± 9% in the series on P450 3A4 [1] (20 min, +NADPH); 79 ± 3% with P450 3A4 [1] (20 min, -NADPH). In addition, the “loss in O-debenzylation activity” value with P450 3A4 [1] is listed as roughly 35%. For the same molecule, the entries for the “Kinact (maximal rate of inactivation)” value in the series on P450 3A4 [1] (setting [11]) and in the series on P450 3A4 [2] were 0.05 min⁻¹ and 0.014 min⁻¹, respectively. Besides, the “inactivation of the BFC O-debenzylation activity of P450 3A5” value at P450 3A5 [3] was “no inactivation; also recorded: neither CPE nor TFCPE showed any effect; also recorded: do not affect the activity”. Moreover, in the series with human liver microsomes, the “inactivation of human liver microsomes” value is “did not show inactivation; also recorded: neither CPE nor TFCPE led to any inactivation”. In addition, the “inactivation of dextromethorphan induced microsomes” value in series [4] was “did not show inactivation”. For the same molecule, the “% P450 Remaining by reduced-CO spectrum” value with P450 3A4 [5] (0 min, +NADPH) amounted to 69 ± 5%; with P450 3A4 [5] (0 min, -NADPH), 69 ± 7%; with P450 3A4 [5] (20 min, +NADPH), 67 ± 4%; in the series on P450 3A4 [5] (20 min, -NADPH), 67 ± 2%. The “Residual Heme by HPLC” value in the series on P450 3A4 [5] (+NADPH) amounted to 70 ± 11%; in the series with P450 3A4 [5] (-NADPH), 100 ± 9%. Moreover, the loss in heme entry with P450 3A4 [5] is reported as “approximately 30%”. For the same molecule, the “Formation of 7-OH coumarin” value in the series with P450 3A4 [6] stood at 48.1 ± 5 pmol/pmol P450/min; on P450 3A5 [7], 85.5 ± 7 pmol/pmol P450/min. The “formation of glutathione adducts” value with P450 3A4 [8] is “formation of CPE- and TFCPE-glutathione adducts”. In the series with P450 3A4 [9], the “metabolite peak by LC-APCI-MS/UV 319 nm” value was “No similar peak or any other metabolite peak was observed”.
As to `C#CCOc1ccc2c(C(F)(F)F)cc(=O)oc2c1` [TFCPE, 7-(4-trifluoromethyl)coumarin propargyl ether], the “% Activity Remaining” value in the series with P450 3A4 [1] (0 min, +NADPH) was 82 ± 5%; in the series with P450 3A4 [1] (0 min, -NADPH), 88 ± 3%; in the series with P450 3A4 [1] (20 min, +NADPH), 25 ± 3%; in the series on P450 3A4 [1] (20 min, -NADPH), 79 ± 7%. In addition, in the series with P450 3A4 [1], the “loss in O-debenzylation activity” value is “approximately 55%”. Also, the “Kinact (maximal rate of inactivation)” value in the series on P450 3A4 [1] (setting [11]) and in the series with P450 3A4 [2] was 0.04 min⁻¹ in each case. The t1/2 with P450 3A4 [1] (setting [11]) amounted to 16.5 min; in the series on P450 3A4 [2] it was 17 min. In addition, the loss in activity entry in the series on P450 3A4 [1] (with the -NADPH +TFCPE control) is given as “approximately 55%”. The “inactivation of the BFC O-debenzylation activity of P450 3A5” value at P450 3A5 [3] is given as “no inactivation; also recorded: neither CPE nor TFCPE showed any effect; also recorded: do not affect the activity”. In addition, the “inactivation of human liver microsomes” value with human liver microsomes is “did not show inactivation; also recorded: neither CPE nor TFCPE led to any inactivation”. In series [4], the “inactivation of dextromethorphan induced microsomes” value is listed as “did not show inactivation”. In addition, the “% P450 Remaining by reduced-CO spectrum” value in the series on P450 3A4 [5] (0 min, +NADPH) was 75 ± 6%; in the series with P450 3A4 [5] (0 min, -NADPH) it was 75 ± 4%; in the series on P450 3A4 [5] (20 min, +NADPH) it was 43 ± 4%; in the series on P450 3A4 [5] (20 min, -NADPH) it was 62 ± 2%. The entries for the “Residual Heme by HPLC” value with P450 3A4 [5] (+NADPH) and in the series on P450 3A4 [5] (-NADPH) were 61 ± 2% and 100 ± 4%, respectively. This molecule also showed a loss in heme in the series with P450 3A4 [5] of 40%. Besides, the “Formation of 7-OH coumarin” value is on record as 97.2 ± 1 pmol/pmol P450/min with P450 3A4 [6] and 78.8 ± 11 pmol/pmol P450/min at P450 3A5 [7]. Further, the “formation of glutathione adducts” value in the series with P450 3A4 [8] was “formation of CPE- and TFCPE-glutathione adducts”. Further, in the series with P450 3A4 [9], the “metabolite peak by LC-APCI-MS/UV 319 nm” value is reported as “single metabolite peak eluting at 20.34 min”. In addition, the “metabolite by LC-APCI-MS” value at P450 3A5 [10] is “did not result in any metabolite”.
